# ChEMBL document CHEMBL5352422, “Development of l-Dopa-containing diketopiperazines as blood-brain barrier shuttle” (Eur J Med Chem, 2022)
# Experiments:
# [1] = Antioxidant activity against Primary human whole blood cell assessed as H2O2 equivalent of total oxidative stress at 10 nM incubated for 24 hrs (0.6 to 1.9 micromolequiv/L); assay type: functional
# [2] = Antioxidant activity against rat Cerebral cortex cell assessed as H2O2 equivalent of total oxidative stress at 250 nM incubated for 24 hrs (0.7 to 2.3 micromolequiv/L); assay type: functional, Cerebral cortex neuron
# [3] = Induction of DNA damage in rat Cerebral cortex cell assessed as total DNA damage score at 100 nM incubated for 24 hrs by Comet assay (reference value: 36.8 to 89.2); assay type: functional, Cerebral cortex neuron
# [4] = Stability of the compound in stimulated gastric fluid at 40 mg/ml pepsin by measuring half life measured upto 60 mins by HPLC analysis; assay type: ADME; conditions: simulated gastric fluid with pepsin
# Outline: (§1)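 USP simulated gastric fluid containing pepsin, preheated, in a 37 °C shaking water bath. Samples at 0, 15, 30 and 60 min were deproteinized with ice-cold acetonitrile containing 0.5% formic acid, centrifuged at 4 °C, filtered and analyzed by HPLC. Means of three experiments.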
# [5] = Antioxidant activity against rat Cerebral cortex cell assessed as H2O2 equivalent of total oxidative stress at 50 nM incubated for 24 hrs (0.7 to 2.3 micromolequiv/L); assay type: functional, Cerebral cortex neuron
# [6] = Induction of DNA damage in Primary human whole blood cell assessed as total DNA damage score at 10 nM incubated for 24 hrs by Comet assay (reference value: 35.4 to 77.9); assay type: functional
# [7] = Effective permeability of compound at 500 uM incubated for 18 hrs by […] method; assay type: ADME; conditions: read-out: Peff
# Outline: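 PAMPA-BBB: donor contained compound at 500 µM final in PBS pH 7.4 with 20% v/v MeOH. Incubated 18 h. Donor and acceptor concentrations measured by HPLC; effective permeability Pe (cm/s) calculated.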
# [8] = Stability of the compound in phosphate buffer assessed as chemical hydrolysis by measuring observed rate constant at pH 7.4; assay type: physicochemical
# Outline: (§2)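 Chemical hydrolysis at 37 °C in hydrochloric acid buffer pH 1.2 or phosphate buffer pH 7.4. Remaining compound followed by HPLC with UV detection. t1/2 and k_obs are means of three experiments ± SD.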
# [9] = Genotoxicity in human Lymphocyte assessed as sister chromatid exchange measured per cells at 100 nM incubated for 72 hrs giemsa staining based fluorescence method (reference value: 6.6 to 14.3); assay type: toxicity, cell-based; conditions: 0.1 µM
# [10] = Genotoxicity in human Lymphocyte assessed as sister chromatid exchange measured per cells at 250 nM incubated for 72 hrs giemsa staining based fluorescence method (reference value: 6.6 to 14.3); assay type: toxicity, cell-based; conditions: 0.25 µM
# [11] = Stability of the compound in hydrochloric acid buffer assessed as chemical hydrolysis by measuring half life at pH 1.2; assay type: physicochemical; outline: as §2
# [12] = Induction of DNA damage in rat Cerebral cortex cell assessed as 8-OH-dG adducts formation at 250 nM incubated for 24 hrs by […] (reference value: 0.14 to 1.92 pg/ml); assay type: functional, Cerebral cortex neuron
# [13] = Genotoxicity in human Lymphocyte assessed as micronuclei formation measured per 1000 cells at 500 nM incubated for 72 hrs giemsa staining based analysis (reference value: 4.5 to 17.9); assay type: toxicity, cell-based; conditions: 0.5 µM
# Outline: (§3)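 Human whole-blood lymphocyte cultures with phytohemagglutinin, incubated with compound for 72 h at 37 °C. Cytochalasin B added at 44 h. Cells fixed in ice-cold methanol/acetic acid 1:1, cytospun, Giemsa-stained. At least 1000 binucleated lymphocytes per concentration scored for micronuclei by one observer.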
# [14] = Antioxidant activity against rat Cerebral cortex cell assessed as trolox equivalent of total antioxidant capacity at 100 nM incubated for 24 hrs (14.7 to 27.5 mmolequiv/L ); assay type: functional, Cerebral cortex neuron
# [15] = Solubility of the compound in water by HPLC-UV analysis; assay type: physicochemical
# [16] = Induction of DNA damage in rat Cerebral cortex cell assessed as 8-OH-dG adducts formation at 10 nM incubated for 24 hrs by Comet assay (reference value: 0.14 to 1.92 pg/ml); assay type: functional, Cerebral cortex neuron
# [17] = Cytotoxicity against Primary human whole blood cell at 10 to 500 nM incubated for 24 hrs by MTT assay; assay type: toxicity, cell-based; conditions: 0.5 µM, dose 10-500 nM
# Outline: (§4)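 Primary cultures (rat fetal cortical neurons; human whole-blood cultures with phytohemagglutinin) exposed to aqueous compound at 10–500 nM for 24 h at 37 °C. Then incubated with 0.7 mg/mL MTT for 30 min at 37 °C, formazan extracted with isopropanol/formic acid 95:5, read at 560 nm. Control formazan = 100% viability. Mitomycin C 10^-7 M as positive control; n = 4.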
# [18] = Genotoxicity in human Lymphocyte assessed as micronuclei formation measured per 1000 cells at 50 nM incubated for 72 hrs giemsa staining based analysis (reference value: 4.5 to 17.9); assay type: toxicity, cell-based; conditions: 0.05 µM; outline: as §3
# [19] = Stability of the compound in stimulated gastric fluid at 40 mg/ml pepsin by measuring observed rate constant measured upto 60 mins by HPLC analysis; assay type: ADME; conditions: simulated gi fluid, 1 h; outline: as §1
# [20] = Stability of the compound in hydrochloric acid buffer assessed as chemical hydrolysis by measuring observed rate constant at pH 1.2; assay type: physicochemical; outline: as §2
# [21] = Genotoxicity in human Lymphocyte assessed as micronuclei formation measured per 1000 cells at 10 nM incubated for 72 hrs giemsa staining based analysis (reference value: 4.5 to 17.9); assay type: toxicity, cell-based; conditions: 0.01 µM; outline: as §3
# [22] = Cytotoxicity against rat Cerebral cortex cell at 10 to 500 nM incubated for 24 hrs by MTT assay; assay type: toxicity, cell-based; conditions: cerebral cortex neuron, 0.5 µM, dose 10-500 nM; outline: as §4
# [23] = Induction of DNA damage in rat Cerebral cortex cell assessed as 8-OH-dG adducts formation at 500 nM incubated for 24 hrs by […] (reference value: 0.14 to 1.92 pg/ml); assay type: functional, Cerebral cortex neuron
# Outline: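 Primary rat cerebral cortex neurons from fetuses, grown in neurobasal medium with FCS on poly-D-lysine flasks and used after 8 days. Aqueous compound at 10–500 nM for 24 h at 37 °C. Untreated cultures served as negative control and MMC 10^-7 M as positive control. 8-OH-dG measured with a commercial ELISA-type kit and reported in pg/mL. Four independent experiments, mean ± SD.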
# [24] = Genotoxicity in human Lymphocyte assessed as micronuclei formation measured per 1000 cells at 100 nM incubated for 72 hrs giemsa staining based analysis (reference value: 4.5 to 17.9); assay type: toxicity, cell-based; conditions: 0.1 µM; outline: as §3
# [25] = Antioxidant activity against Primary human whole blood cell assessed as trolox equivalent of total antioxidant capacity at 100 nM incubated for 24 hrs (19.3 to 32.5 mmolequiv/L ); assay type: functional
# [26] = Stability of the compound in stimulated gastric fluid at 10 mg/ml pepsin by measuring half life measured upto 60 mins by HPLC analysis; assay type: ADME; conditions: simulated gastric fluid with pepsin; outline: as §1
# [27] = Genotoxicity in human Lymphocyte assessed as sister chromatid exchange measured per cells at 10 nM incubated for 72 hrs giemsa staining based fluorescence method (reference value: 6.6 to 14.3); assay type: toxicity, cell-based; conditions: 0.01 µM
# [28] = Stability of the compound in phosphate buffer assessed as chemical hydrolysis by measuring half life at pH 7.4; assay type: physicochemical; outline: as §2
SMILES,Activity [1] [umolequiv/L],Activity [2] [umolequiv/L],Activity [3],half-life [4] [h],Activity [5] [umolequiv/L],Activity [6],"Papp at 18 h, 500 µM [7] [×10⁻⁶ cm/s]",Kobs [8] [h⁻¹],Activity [9],Activity [10],half-life [11] [h],Activity [12] [pg/mL],Activity [13],Activity [14] [mmolequiv/L],solubility [15] [µg/mL],Activity [16] [pg/mL],Activity [17],Activity [18],Kobs [19] [h⁻¹],Kobs [20] [h⁻¹],further results
C#CCSC[C@H]1NC(=O)[C@H](Cc2ccc(OC(C)=O)c(OC(C)=O)c2)NC1=O,0.6,0.6,37.8,57.1,0.6,36,4.88,0.015,6.6,7.1,134,0.14,5.1,15.2,630,0.14,Non-Toxic,4.8,0.012,0.005,Activity [21]: 4.6; Activity [22]: Non-Toxic; Activity [23]: 0.15 pg/mL; Activity [24]: 4.9; Activity [25]: 19.5 mmolequiv/L; half-life [26]: 91 h; Activity [27]: 6.5; half-life [28]: 47.5 h
C=CCSC[C@H]1NC(=O)[C@H](Cc2ccc(OC(C)=O)c(OC(C)=O)c2)NC1=O,0.6,0.7,37.1,22.4,0.7,35,2.42,0.022,6.9,7.1,18.9,0.15,5.2,14.4,323,0.14,Non-Toxic,4.9,0.031,0.037,Activity [21]: 4.7; Activity [22]: Non-Toxic; Activity [23]: 0.15 pg/mL; Activity [24]: 5; Activity [25]: 19.7 mmolequiv/L; half-life [26]: 24.2 h; Activity [27]: 6.8; half-life [28]: 30.9 h
